Data on twelve compounds can be found in ChEMBL document CHEMBL1126311, “Novel functional M1 selective muscarinic agonists. 2. Synthesis and structure-activity relationships of 3-pyrazinyl-1,2,5,6-tetrahydro-1-methylpyridines. Construction of a molecular model for the M1 pharmacophore” (J Med Chem, 1992).

Assay [1] is filed under the species Oryctolagus cuniculus. The experiment in a line: (§1) Efficacy at M1 receptor measured by the ability to inhibit the electrically stimulated twitch of the rabbit vas deferens. It is filed as functional. In a few lines: (§2)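 Cumulative concentration-effect curves with additions at 20-min intervals in two tissues; read-out twitch height decrease; if inhibition ≥50%, curves repeated in at least six tissues.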

Assay [2] deals with T1, Muscarinic acetylcholine receptor M1 (Rattus norvegicus, UniProt P08482).
T1 sequence (P08482 whole entry): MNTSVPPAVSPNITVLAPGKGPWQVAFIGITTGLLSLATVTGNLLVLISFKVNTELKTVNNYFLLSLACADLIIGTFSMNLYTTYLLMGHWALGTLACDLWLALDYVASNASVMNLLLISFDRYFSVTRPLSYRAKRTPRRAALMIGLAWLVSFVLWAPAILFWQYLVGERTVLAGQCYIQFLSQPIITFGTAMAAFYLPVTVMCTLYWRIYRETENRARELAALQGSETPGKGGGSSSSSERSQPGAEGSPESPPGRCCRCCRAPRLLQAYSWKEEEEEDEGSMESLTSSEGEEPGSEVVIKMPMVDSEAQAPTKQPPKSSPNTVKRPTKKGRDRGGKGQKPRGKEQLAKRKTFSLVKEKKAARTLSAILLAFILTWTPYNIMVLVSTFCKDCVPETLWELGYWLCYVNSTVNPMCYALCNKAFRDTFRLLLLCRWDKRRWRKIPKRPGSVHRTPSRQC
The experiment in a line: In vitro binding affinity against rat hippocampus M1 receptor using [3H]pirenzepine (Pz) as radioligand. It is filed as tissue-based. In a few lines:
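Male Sprague-Dawley rat hippocampal P2 membranes (10 mg tissue wet weight, about 0.1 mg protein) with 1 nM [3H]pirenzepine in 20 mM Tris-Cl pH 7.4 containing 1 mM MnCl2, 1 mL, 60 min at 25 °C.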

Assay [3] deals with T1, Muscarinic acetylcholine receptor M1. The experiment in a line: In vitro binding affinity against rat hippocampus M1 receptor using [3H]oxotremorine-M (Oxo-M) as radioligand. It is filed as tissue-based. In a few lines: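 Male Sprague-Dawley rat hippocampal P2 membranes (10 mg tissue wet weight, about 0.1 mg protein) with 3 nM [3H]oxotremorine-M in 20 mM Tris-Cl pH 7.4, 1 mL, 15 min at 25 °C.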

The species named for assay [4] is Oryctolagus cuniculus. The assay is described as §1. It counts as functional, organism-based. In a few lines: as §2
Assay [5] has as its target T1, Muscarinic acetylcholine receptor M1. Briefly: Displacement of [3H]pirenzepine (Pz) from rat hippocampus muscarinic acetylcholine receptor M1. It is filed as tissue-based. On the technique in general: Displacement assays read how much labelled ligand stays bound in the presence of the test substance.
For assay [6] the target is unchanged. Briefly: Displacement of [3H]oxotremorine-M (Oxo-M) from rat hippocampus muscarinic acetylcholine receptor M1. It is filed as tissue-based.

pIC50: −log10 of the molar value.

`CCCCCCOc1nccnc1C1=CCCN(C)C1` registered a Max in the assay filed under Oryctolagus cuniculus [1] of 93%. The negative logarithm of the IC50 (pIC50) – broadly, the negative decadic logarithm of the IC50, by convention in mol/L – in assay [2] is 7.77; in assay [3] it was 7.70; in the assay listed under Oryctolagus cuniculus [4], 6.58.

On to `CCCCOc1nccnc1C1=CCCN(C)C1`, for which the Max in the assay listed under Oryctolagus cuniculus [1] came out at 0%. Further, the pIC50 in assay [2] and in assay [3] was 7.77 in each case.

Turning to `CCCCCCSc1nccnc1C1=CCCN(C)C1`, the Max in the assay filed under Oryctolagus cuniculus [1] amounted to 62%. Also, the results for the pIC50 (in assay [2]; in assay [3]; in the assay filed under Oryctolagus cuniculus [4]) were 7.55, 7.36 and 6.65, respectively.

Regarding `CN1CCC=C(c2nccnc2Cl)C1`, the negative-log IC50 (pIC50) in assay [5] is under 6.00; in assay [6] it was 6.56.

As to `CCCOc1nccnc1C1=CCCN(C)C1`, the Max in the assay listed under Oryctolagus cuniculus [1] worked out at 4%. The pIC50 was 7.19 in assay [2] and 7.24 in assay [3].

As for `CCCCCSc1nccnc1C1=CCCN(C)C1`, the Max in the assay listed under Oryctolagus cuniculus [1] turned out to be 18%. Moreover, the negative-log IC50 (pIC50) in assay [2] is 8.00; in assay [3] it was 7.89.

For the compound `COc1nccnc1C1=CCCN(C)C1`, the Max in the assay listed under Oryctolagus cuniculus [1] is 0%. Further, the pIC50 in assay [2] is 6.08; in assay [3] it was 6.07.

In the assay listed under Oryctolagus cuniculus [1], `CCCOc1nsnc1C1=CCCN(C)C1` gave a Max of 25%.

In turn, `CCCCCCNc1nsnc1C1=CCCN(C)C1` gave a Max in the assay filed under Oryctolagus cuniculus [1] of 65%.

In turn, `CCCCCOc1nccnc1C1=CCCN(C)C1` came in with a Max in the assay listed under Oryctolagus cuniculus [1] of 29%. The results for the pIC50 in assay [2] and in assay [3] were 7.80 and 7.72, respectively.

Consider `CCOc1nccnc1C1=CCCN(C)C1`, for which the Max in the assay filed under Oryctolagus cuniculus [1] is 14%. Further, the figures for the negative-log IC50 (pIC50) in assay [2] and in assay [3] were 6.76 and 6.70, respectively.

As for `CCCCCCOc1nonc1C1=CCCN(C)C1`, in the assay filed under Oryctolagus cuniculus [1], the Max is on record as 47%.
